Laboratory results as given in ChEMBL document CHEMBL5608194, “Novel neuroprotective 5,6-dihydropyrido[2',1':2,3]imidazo[4,5-c]quinoline derivatives acting through cholinesterase inhibition and CB2 signaling modulation” (Eur J Med Chem, 2024).
Activity calls are given as the source filed them. The calls are words filed in the database; no cut-off is given here.

Experiments:
[1] = test system: SH-SY5Y; assay: Inhibition of MPP+ induced superoxide radical production in ATRA-differentiated human SH-SY5Y cells at 10 uM incubated for 24 hrs by MitoSOX staining based confocal laser scanning microscopy; assay type: functional, cell-based
Summary of the method: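 50 000 cells seeded on chamber slides, ATRA-differentiated, co-treated with 5 mM MPP+ and compound for 24 h, then stained with MitoSOX and imaged by confocal laser-scanning microscopy (63× objective).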

[2] = test system: SH-SY5Y; assay: Neuroprotective activity against ATRA-differentiated and MPP+ induced cell death in human SH-SY5Y cells assessed as cell death at 1 uM incubated for 24 hrs by propidium iodide staining based fluorescence assay (reference value: 100%); assay type: functional
Summary of the method: (§1)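 ATRA-differentiated SH-SY5Y co-treated with compound and 5 mM MPP+ for 24 h; cell death by propidium iodide fluorescence, MPP+-treated signal set to 100 %.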

[3] = Selectivity index, ratio of IC50 for electric eel AChE to IC50 for equine serum BChE
Summary of the method: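 Ratio of IC50 values from modified Ellman spectrophotometric assays with electric eel AChE and equine serum BChE. Each used enzyme at 0.2 U/mL final, acetylthiocholine or butyrylthiocholine at 40 μM, and DTNB at 100 μM. Inhibitors were dissolved in DMSO, diluted in water, and tested at five concentrations in triplicate. IC50 came from regression of v0/vi against inhibitor concentration.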

[4] = test system: SH-SY5Y; assay: Neuroprotective activity against MPP+ induced cell death in human SH-SY5Y cells assessed as cell death at 1 uM incubated for 24 hrs by Cas-3, 7 staining based assay; assay type: functional
Summary of the method: (§2)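 Caspase-3/7 activation with Ac-DEVD-AFC substrate after 24 h co-treatment of neuron-like SH-SY5Y with compound and 5 mM MPP+; MPP+ signal set to 100 %; triplicates on at least three independent days.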

[5] = molecular target: Cholinesterase (Equus caballus, UniProt P81908); assay: Inhibition of equine serum BChE using butyrylthiocholine as substrate by Ellman's method
Summary of the method: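 Equine serum BChE (0.2 U/mL final) with 40 μM butyrylthiocholine and 100 μM DTNB, modified Ellman spectrophotometry; compounds from DMSO diluted in water, five inhibitor concentrations; IC50 from regression of v0/vi versus inhibitor concentration; triplicate.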

[6] = molecular target: Mitogen-activated protein kinase; ERK1/ERK2 (Homo sapiens) (UniProt P27361+P28482); assay: Inhibition of MPP+ induced ERK1/2 phosphorylation in human SH-SY5Y cells at 1 to 10 uM incubated for 24 hrs by Western blotting analysis; assay type: cell-based; conditions: dose 1-10 µM
Summary of the method: (§3)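 ATRA-differentiated neuron-like SH-SY5Y co-treated with 5 mM MPP+ and compound for 24 h, lysed in RIPA buffer, SDS-PAGE, transfer to nitrocellulose, immunoblot for p-Akt (Ser473) and ERK1/2; HSP90 and β-actin loading controls; ECL chemiluminescence imaged by CCD camera.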

[7] = test system: SH-SY5Y; assay: Neuroprotective activity against MPP+ induced cell death in human SH-SY5Y cells at 1 to 10 uM in presence of AM630; assay type: functional, cell-based; conditions: dose 1-10 µM
Summary of the method: (§4)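 Neuron-like SH-SY5Y co-treated for 24 h with 5 mM MPP+, compound and CB2 inverse agonist AM630 or antagonist SR144528 at 0.1, 1 or 10 μM; CB2 ligands also tested alone and with MPP+; cell death read-out; triplicates on three independent days.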

[8] = test system: SH-SY5Y; assay: Neuroprotective activity against MPP+ induced cell death in human SH-SY5Y cells assessed as cell death at 1 uM by YOPRO-1 staining based assay; assay type: functional
Summary of the method: (§5)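 Neuron-like SH-SY5Y co-treated with compound and 5 mM MPP+ for 24 h; centrifuged at 500 × g, medium replaced by 1 μM YO-PRO1 in PBS for 15 min at room temperature; fluorescence 488/530 nm; MPP+ signal set to 100 %; triplicates on at least three independent days.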

[9] = test system: SH-SY5Y; assay: Inhibition of MPP+ induced mitochondrial superoxide radical production in human SH-SY5Y cells at 10 uM incubated for 24 hrs by MitoSOX staining based microplate reader assay (reference value: 100%); assay type: functional
Summary of the method: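 Neuron-like SH-SY5Y (20 000 cells/well) co-treated with 5 mM MPP+ and compound for 24 h; plates centrifuged, medium replaced by 5 μM MitoSOX in HBSS, 30 min at 37 °C, fluorescence 500/580 nm; MPP+ signal set to 100 %; triplicates on at least four independent days.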

[10] = test system: SH-SY5Y; assay: Inhibition of MPP+ induced superoxide radical production in human SH-SY5Y cells at 10 uM incubated for 24 hrs by microplate reader assay (reference value: 100%); assay type: functional
Summary of the method: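 Neuron-like SH-SY5Y co-treated with 5 mM MPP+ and compound for 24 h; centrifuged at 500 × g, medium replaced with 10 μM dihydroethidium in PBS for 30 min, fluorescence 500/580 nm; MPP+ signal set to 100 %; triplicates on at least four independent days.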

[11] = test system: SH-SY5Y; assay: Neuroprotective activity against MPP+ induced cell death in human SH-SY5Y cells assessed as cell death at 10 uM incubated for 24 hrs by Cas-3, 7 staining based assay; assay type: functional; summary of the method: as §2
[12] = test system: SH-SY5Y; assay: Inhibition of MPP+ induced Akt phosphorylation at Ser473 residues in human SH-SY5Y cells at 1 to 10 uM incubated for 24 hrs by Western blotting analysis; assay type: cell-based; conditions: dose 1-10 µM; summary of the method: as §3
[13] = test system: SH-SY5Y; assay: Neuroprotective activity against ATRA-differentiated and 3-NPA induced cell death in human SH-SY5Y cells assessed as cell death at 10 uM incubated for 48 hrs by propidium iodide staining based fluorescence assay (reference value: 100%); assay type: functional
Summary of the method: (§6)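 ATRA-differentiated SH-SY5Y co-treated with compound and 20 mM 3-nitropropionic acid for 48 h; cell death by propidium iodide fluorescence, 3-NPA-treated signal set to 100 %.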

[14] = test system: SH-SY5Y; assay: Inhibition of MPP+ induced mitochondrial depolarization in human SH-SY5Y cells at 10 uM incubated for 2 hrs by JC10 staining based confocal laser scanning microscopy; assay type: functional
Summary of the method: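 ATRA-differentiated SH-SY5Y co-treated with 5 mM MPP+ and compound for 2 h; mitochondrial membrane potential by JC10 ratiometric red/green signal (plate) and confocal imaging of JC10-stained cells (50 000 cells/well slides); DMSO control set to 100 %; triplicates on three independent days.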

[15] = test system: SH-SY5Y; assay: Neuroprotective activity against MPP+ induced cell death in human SH-SY5Y cells assessed as cell death at 10 uM by YOPRO-1 staining based assay; assay type: functional; summary of the method: as §5
[16] = test system: SH-SY5Y; assay: Neuroprotective activity against ATRA-differentiated and MPP+ induced cell death in human SH-SY5Y cells assessed as cell death at 10 uM by LDH release assay (reference value: 100%); assay type: functional
Summary of the method: (§7)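 ATRA-differentiated SH-SY5Y co-treated with 5 mM MPP+ and compound; cell death by commercial LDH release kit; MPP+ value set to 100 %; triplicates on at least three independent days.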

[17] = test system: SH-SY5Y; assay: Neuroprotective activity against MPP+ induced cell death in human SH-SY5Y cells assessed as decrease in PARP1 cleavage at 1 to 10 uM incubated for 24 hrs by immunoblotting analysis; assay type: functional, cell-based; conditions: dose 1-10 µM
[18] = test system: SH-SY5Y; assay: Neuroprotective activity against ATRA-differentiated and 3-NPA induced cell death in human SH-SY5Y cells assessed as cell death at 1 uM incubated for 48 hrs by propidium iodide staining based fluorescence assay (reference value: 100%); assay type: functional; summary of the method: as §6
[19] = test system: SH-SY5Y; assay: Neuroprotective activity against ATRA-differentiated and MPP+ induced cell death in human SH-SY5Y cells assessed as cell death at 10 uM incubated for 24 hrs by propidium iodide staining based fluorescence assay (reference value: 100%); assay type: functional; summary of the method: as §1
[20] = test system: SH-SY5Y; assay: Neuroprotective activity against MPP+ induced cell death in human SH-SY5Y cells at 1 to 10 uM in presence of SR144528; assay type: functional, cell-based; conditions: dose 1-10 µM; summary of the method: as §4
[21] = test system: SH-SY5Y; assay: Neuroprotective activity against ATRA-differentiated and MPP+ induced cell death in human SH-SY5Y cells assessed as cell death at 1 uM by LDH release assay (reference value: 100%); assay type: functional; summary of the method: as §7
[22] = molecular target: Cannabinoid receptor 2 (Homo sapiens) (UniProt P34972); assay: Activation of CB2 (unknown origin) expressed in CHO cells at 1 to 10 uM; assay type: cell-based; conditions: dose 1-10 µM
Summary of the method: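 cAMP quantified in CB2-transfected CHO cells after treatment; compound tested at 1 and 10 μM to detect direct receptor activation (commercial LeadHunter service).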

[23] = test system: SH-SY5Y; assay: Neuroprotective activity against ATRA-differentiated and 3-NPA induced cell death in human SH-SY5Y cells assessed as cell death at 0.1 uM incubated for 48 hrs by propidium iodide staining based fluorescence assay (reference value: 100%); assay type: functional; summary of the method: as §6
[24] = test system: SH-SY5Y; assay: Neuroprotective activity against ATRA-differentiated and MPP+ induced cell death in human SH-SY5Y cells assessed as cell death at 0.1 uM incubated for 24 hrs by propidium iodide staining based fluorescence assay (reference value: 100%); assay type: functional; summary of the method: as §1
[25] = molecular target: Acetylcholinesterase (Electrophorus electricus, UniProt O42275); assay: Inhibition of electric eel AChE using acetylthiocholine as substrate by Ellman's method
[26] = test system: SH-SY5Y; assay: Cytotoxicity against human SH-SY5Y cells assessed as cell death at 10 uM incubated for 72 hrs by propidium iodide staining based fluorescence assay; assay type: toxicity
Summary of the method: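 SH-SY5Y differentiated to neuron-like phenotype with 10 μM all-trans retinoic acid for 48 h, 20 000 cells/well. Compounds from DMSO stocks (DMSO ≤0.5 %) added, then 72 h exposure. Control wells lysed with 1 % Triton X-100 for 1 min, then all wells stained with propidium iodide for fluorescence read-out. Dead-cell proportion expressed relative to Triton X-100-treated control.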

Mitogen-activated protein kinase; ERK1/ERK2 (Homo sapiens), sequence (P27361 whole entry, looked up): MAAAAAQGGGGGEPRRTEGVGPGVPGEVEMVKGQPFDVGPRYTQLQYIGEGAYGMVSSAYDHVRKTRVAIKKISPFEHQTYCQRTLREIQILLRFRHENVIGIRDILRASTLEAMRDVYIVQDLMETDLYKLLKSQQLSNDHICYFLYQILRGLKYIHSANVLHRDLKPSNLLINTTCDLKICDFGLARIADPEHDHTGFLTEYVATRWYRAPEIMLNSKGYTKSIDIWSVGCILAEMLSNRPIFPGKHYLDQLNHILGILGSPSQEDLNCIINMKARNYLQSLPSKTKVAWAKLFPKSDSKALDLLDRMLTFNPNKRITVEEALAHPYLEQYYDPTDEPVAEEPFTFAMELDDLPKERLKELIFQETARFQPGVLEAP
Mitogen-activated protein kinase; ERK1/ERK2 (Homo sapiens), sequence (P28482 whole entry, looked up): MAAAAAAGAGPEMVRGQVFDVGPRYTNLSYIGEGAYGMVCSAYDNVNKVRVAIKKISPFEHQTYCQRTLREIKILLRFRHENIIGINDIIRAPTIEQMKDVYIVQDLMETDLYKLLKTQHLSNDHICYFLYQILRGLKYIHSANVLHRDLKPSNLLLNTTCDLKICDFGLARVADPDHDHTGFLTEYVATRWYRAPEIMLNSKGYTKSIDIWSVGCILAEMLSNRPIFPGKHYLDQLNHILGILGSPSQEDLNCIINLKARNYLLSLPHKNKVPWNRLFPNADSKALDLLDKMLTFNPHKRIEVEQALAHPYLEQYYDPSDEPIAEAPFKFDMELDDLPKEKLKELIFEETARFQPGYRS
Cannabinoid receptor 2 (Homo sapiens), sequence (P34972 whole entry): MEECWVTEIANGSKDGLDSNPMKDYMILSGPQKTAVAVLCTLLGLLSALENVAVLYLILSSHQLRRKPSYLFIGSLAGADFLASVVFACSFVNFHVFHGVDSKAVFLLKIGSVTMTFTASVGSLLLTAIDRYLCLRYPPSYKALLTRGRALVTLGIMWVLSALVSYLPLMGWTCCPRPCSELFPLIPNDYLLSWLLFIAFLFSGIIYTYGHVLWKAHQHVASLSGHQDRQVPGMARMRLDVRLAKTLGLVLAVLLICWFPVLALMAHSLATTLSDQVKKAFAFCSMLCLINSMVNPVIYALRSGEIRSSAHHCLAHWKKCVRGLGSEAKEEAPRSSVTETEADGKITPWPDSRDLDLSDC
Cholinesterase, sequence (P81908 whole entry): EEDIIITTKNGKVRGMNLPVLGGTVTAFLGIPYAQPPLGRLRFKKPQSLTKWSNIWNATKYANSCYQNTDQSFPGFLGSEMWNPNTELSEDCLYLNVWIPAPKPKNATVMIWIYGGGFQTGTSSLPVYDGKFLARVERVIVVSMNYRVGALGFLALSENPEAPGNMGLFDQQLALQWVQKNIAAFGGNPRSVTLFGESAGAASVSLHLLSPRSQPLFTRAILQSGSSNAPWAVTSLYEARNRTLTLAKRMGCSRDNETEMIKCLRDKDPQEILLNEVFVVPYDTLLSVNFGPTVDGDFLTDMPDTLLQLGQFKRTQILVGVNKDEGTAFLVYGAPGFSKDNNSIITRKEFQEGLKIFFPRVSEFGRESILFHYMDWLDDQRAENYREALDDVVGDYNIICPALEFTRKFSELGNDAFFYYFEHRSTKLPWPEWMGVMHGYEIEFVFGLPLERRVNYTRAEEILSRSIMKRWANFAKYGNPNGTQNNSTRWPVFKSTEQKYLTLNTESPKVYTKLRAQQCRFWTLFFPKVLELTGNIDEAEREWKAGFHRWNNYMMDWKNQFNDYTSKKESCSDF
Acetylcholinesterase, sequence (O42275 whole entry): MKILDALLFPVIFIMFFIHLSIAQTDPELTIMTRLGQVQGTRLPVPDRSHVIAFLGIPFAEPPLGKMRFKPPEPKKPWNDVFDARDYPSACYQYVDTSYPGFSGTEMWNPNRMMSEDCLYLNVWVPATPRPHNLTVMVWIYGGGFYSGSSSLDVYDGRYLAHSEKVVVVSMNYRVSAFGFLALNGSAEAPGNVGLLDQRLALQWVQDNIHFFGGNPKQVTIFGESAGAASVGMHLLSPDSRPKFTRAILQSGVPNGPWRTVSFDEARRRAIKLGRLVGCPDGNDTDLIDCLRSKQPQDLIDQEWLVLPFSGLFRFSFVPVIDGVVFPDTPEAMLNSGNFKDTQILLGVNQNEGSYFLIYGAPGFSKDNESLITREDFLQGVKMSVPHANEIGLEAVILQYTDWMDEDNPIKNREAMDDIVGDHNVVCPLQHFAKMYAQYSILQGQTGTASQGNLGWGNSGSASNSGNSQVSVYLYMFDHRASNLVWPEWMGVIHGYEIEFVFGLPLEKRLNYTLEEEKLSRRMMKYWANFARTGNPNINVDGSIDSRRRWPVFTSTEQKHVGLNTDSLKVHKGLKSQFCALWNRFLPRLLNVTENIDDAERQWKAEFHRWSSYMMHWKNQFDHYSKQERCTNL

CC1(C)Nc2ccccc2-c2nc3ccccn3c21
inhibition [1]: Active
Activity [2]: 39.7%
Ratio IC50 [3]: 1.68
Activity [4]: 64.2%
IC50 [5]: 28.5 µM
inhibition [6]: Active
Activity [7]: inactive
Activity [8]: 58.8%
inhibition at 10 µM [9]: 41.3%
inhibition at 10 µM [10]: 44.4%
Activity [11]: 48.8%
inhibition [12]: Active
Activity [13]: 57.8%
inhibition at 10 µM [14]: 66.8%
Activity [15]: 37.9%
Activity [16]: 50.2%
Activity [17]: Active
Activity [18]: 83.1%
Activity [19]: 26.2%
Activity [20]: inactive
Activity [21]: Active
Activity [22]: inactive
Activity [23]: 98.7%
Activity [24]: 96.7%
IC50 [25]: 47.9 µM
Activity [26]: 14.6%
